# Data taken from ChEMBL document CHEMBL4316585, “On the role of synthesized hydroxylated chalcones as dual functional amyloid-β aggregation and ferroptosis inhibitors for potential treatment of Alzheimer's disease” (Eur J Med Chem, 2019).
# Active and inactive are the calls of the source. The calls are words filed in the database; no cut-off is given here.
# Assays:
# [1] = target: Amyloid-beta precursor protein (Homo sapiens) (UniProt P05067); experiment: Inhibition of HFIP-pretreated amyloid beta (1 to 42 residues) (unknown origin) self aggregation at 25 uM after 7 days by ThT-based fluorometric method relative to control
# Summary of the method: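 Aβ1-42 (25 μM) incubated with or without inhibitor (25 μM, 1:1) in 10 mM phosphate buffer pH 7.4 with 100 mM NaCl at 37 °C for 7 days. Inhibitor-only blanks included. Samples diluted in 50 mM glycine-NaOH pH 8.0 containing 5 μM ThT, fluorescence read at ex 440/em 485 nm. % inhibition = (1−IFi/IFc)×100 after background subtraction, triplicate.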
# SH-SY5Y [2] = experiment: Neuroprotective activity against amyloid beta (1 to 42)-induced neurodegeneration in human SH-SY5Y cells assessed as cell viability at 10 uM preincubated for 4 hrs followed by amyloid beta (1 to 42) addition and measured after 48 hrs by MTS assay (reference value: 60.4%); assay type: functional; conditions: for viability at 10 µM: read-out: Activity
# SH-SY5Y [3] = experiment: (§1) Neurotoxicity against human SH-SY5Y cells assessed as cell viability at 10 to 40 uM after 24 hrs […] relative to control; assay type: toxicity, cell-based; conditions: sh-sy5y, 24 h, 40 µM
# SH-SY5Y [4] = experiment: Inhibition of RSL3-induced lipid peroxidation in human SH-SY5Y cells at 10 uM incubated for 24 hrs by BODIPY-C11'581/591 probe-based flow cytometric analysis; assay type: functional, cell-based
# Summary of the method: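 SH-SY5Y seeded 2×10^4/well and adhered 24 h, then given compound plus RSL3 (500 nM) for 24 h. Stained with BODIPY-C11 581/591 (1 μM) for 30 min at 37 °C in the dark. Flow cytometry at ex 488, em 525±25 nm, 10,000 events. Controls: untreated (negative), DEM 1 mM, and RSL3 alone.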
# HEK293 [5] = experiment: Inhibition of erastin-induced ferroptosis in HEK293 cells preincubated for 4 hrs followed by erastin stimulation and measured at next day by MTS assay; assay type: functional, cell-based, Homo sapiens
# Summary of the method: (§2)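 HEK-293 cells grown in DMEM with 10 % FBS, 1 % pen/strep and 1 mM sodium pyruvate, 37 °C, 5 % CO2. Seeded 5000/well for 24 h. Compounds at a range of concentrations added 4 h before ferroptosis induction with (1S,3R)-RSL3 (500 nM) or erastin (10 μM). MTS viability read 24 h after induction, normalized to vehicle. IC50 taken as the mean of ≥3 experiments.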
# HEK293 [6] = experiment: Inhibition of (1S,3R)-RSL3-induced ferroptosis in HEK293 cells preincubated for 4 hrs followed by (1S,3R)-RSL3 stimulation and measured at next day by MTS assay; conditions: Homo sapiens
# SH-SY5Y [7] = experiment: Neuroprotective activity against amyloid beta (1 to 42)-induced neurodegeneration in human SH-SY5Y cells assessed as increase in cell viability at 1 uM preincubated for 4 hrs followed by amyloid beta (1 to 42) addition after 48 hrs by micrograph method; assay type: functional, cell-based
# Summary of the method: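 SH-SY5Y cells pretreated with compound (1 μM), then exposed to Aβ1-42 (10 μM) for 48 h. Cell morphology and clumping assessed by light micrographs against vehicle and Aβ-alone cells.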
# SH-SY5Y [8] = experiment: Neuroprotective activity against amyloid beta (1 to 42)-induced neurodegeneration in human SH-SY5Y cells assessed as cell viability at 0.5 uM preincubated for 4 hrs followed by amyloid beta (1 to 42) addition and measured after 48 hrs by MTS assay (reference value: 55.1%); assay type: functional; conditions: read-out: Activity
# SH-SY5Y [9] = experiment: Neuroprotective activity against amyloid beta (1 to 42)-induced neurodegeneration in human SH-SY5Y cells assessed as cell viability at 1 uM preincubated for 4 hrs followed by amyloid beta (1 to 42) addition and measured after 48 hrs by MTS assay (reference value: 55.1%); assay type: functional; conditions: read-out: Activity
# SH-SY5Y [10] = experiment: Inhibition of amyloid beta (1 to 42)-induced lipid peroxidation in human SH-SY5Y cells at 10 uM incubated for 48 hrs by BODIPY-C11'581/591 probe-based flow cytometric analysis; assay type: functional, cell-based
# Summary of the method: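 SH-SY5Y seeded 2×10^4/well and adhered 24 h, then given compound with Aβ1-42 for 48 h. Stained with BODIPY-C11 581/591 (1 μM) for 30 min at 37 °C in the dark. Flow cytometry at ex 488, em 525±25 nm, 10,000 events. Untreated, DEM (1 mM) and Aβ-alone controls.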
# [11] = as §1; assay type: toxicity, cell-based; conditions: SH-SY5Y cells, read-out: Activity
# HEK293 [12] = experiment: Inhibition of (1S,3R)-RSL3-induced ferroptosis in HEK293 cells preincubated for 4 hrs followed by erastin stimulation and measured at next day by MTS assay; assay type: functional, cell-based, Homo sapiens; summary of the method: as §2
# [13] = Homo sapiens, HEK293, read-out: IC50
# Sequence of Amyloid-beta precursor protein (Homo sapiens) (P05067 whole entry, the tested form may be a part): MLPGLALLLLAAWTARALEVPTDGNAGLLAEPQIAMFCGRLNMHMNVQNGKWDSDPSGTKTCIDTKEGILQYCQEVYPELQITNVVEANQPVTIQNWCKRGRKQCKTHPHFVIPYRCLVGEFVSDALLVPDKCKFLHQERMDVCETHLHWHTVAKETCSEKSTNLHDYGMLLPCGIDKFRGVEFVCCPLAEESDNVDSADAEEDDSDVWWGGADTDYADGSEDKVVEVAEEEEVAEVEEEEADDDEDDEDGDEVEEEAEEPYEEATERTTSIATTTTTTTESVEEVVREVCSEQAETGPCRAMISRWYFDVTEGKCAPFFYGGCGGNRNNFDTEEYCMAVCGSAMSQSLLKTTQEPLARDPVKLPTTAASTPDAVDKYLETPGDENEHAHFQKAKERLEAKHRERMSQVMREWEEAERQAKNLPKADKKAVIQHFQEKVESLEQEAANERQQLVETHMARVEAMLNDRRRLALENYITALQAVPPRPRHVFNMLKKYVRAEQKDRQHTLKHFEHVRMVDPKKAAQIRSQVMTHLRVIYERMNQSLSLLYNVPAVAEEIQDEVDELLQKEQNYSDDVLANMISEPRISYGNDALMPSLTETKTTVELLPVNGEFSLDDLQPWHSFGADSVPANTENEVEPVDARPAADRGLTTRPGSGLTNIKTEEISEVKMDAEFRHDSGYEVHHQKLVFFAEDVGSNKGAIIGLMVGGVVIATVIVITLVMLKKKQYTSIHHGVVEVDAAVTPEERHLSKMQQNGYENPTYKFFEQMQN
SMILES,inhibition [1],viability at 10 µM (SH-SY5Y [2]),Activity (SH-SY5Y [3]),viability at 0.5 µM (SH-SY5Y [8]),viability at 1 µM (SH-SY5Y [9]),other results
COCOc1ccc(C(=O)/C=C/c2cccc(C)c2)c(O)c1OCOC,16.4%,72 to 84.9%,Non-Toxic,,,
COCOc1ccc(C(=O)/C=C/c2ccc(OC)cc2)c(O)c1OCOC,16.4%,72 to 84.9%,Non-Toxic,,,
COc1ccc(/C=C/C(=O)c2ccc(O)c(O)c2O)cc1,70.3 to 76.3%,96.5 to 106%,Non-Toxic,66.7 to 73.8%,70.8 to 77.5%,inhibition (SH-SY5Y [4]): Active; IC50 (HEK293 [5]; [13]): 3880 nM; IC50 (HEK293 [6]): 1770 nM; Activity (SH-SY5Y [7]): Active
COc1ccc(/C=C/C(=O)c2cc(O)cc(O)c2)cc1,19%,,Non-Toxic,,,Activity (SH-SY5Y [2]): Active
O=C(/C=C/c1cccc(Cl)c1)c1ccc(O)c(O)c1O,70.3 to 76.3%,96.5 to 106%,Non-Toxic,66.7 to 73.8%,70.8 to 77.5%,inhibition (SH-SY5Y [4]): Active; IC50 (HEK293 [5]; [13]): 3150 nM; IC50 (HEK293 [6]): 860 nM; Activity (SH-SY5Y [7]): Active
Cc1cccc(/C=C/C(=O)c2ccc(O)c(O)c2O)c1,70.3 to 76.3%,96.5 to 106%,Non-Toxic,66.7 to 73.8%,70.8 to 77.5%,IC50 (HEK293 [5]; [13]): 3810 nM; IC50 (HEK293 [6]): 450 nM; Activity (SH-SY5Y [7]): Active; inhibition (SH-SY5Y [10]): Active
Cc1cccc(/C=C/C(=O)c2cccc(O)c2)c1,inactive,,,,,"viability at 24 h, up to 40 µM [11]: 73.6 to 77.4%"
COc1ccc(/C=C/C(=O)c2cccc(O)c2)cc1OC,inactive,,Non-Toxic,,,
COc1cc(/C=C/C(=O)CC(=O)/C=C/c2ccc(O)c(OC)c2)ccc1O [CURCUMIN],,76%,,,,
COCOc1ccc(C(=O)/C=C/c2cccc(Cl)c2)c(O)c1OCOC,16.4%,72 to 84.9%,Non-Toxic,,,
O=C(O[C@@H]1Cc2c(O)cc(O)cc2O[C@@H]1c1cc(O)c(O)c(O)c1)c1cc(O)c(O)c(O)c1 [EPIGALOCATECHIN GALLATE],52.9%,92.5%,,60.1%,63%,IC50 (HEK293 [5]; hek293): Not Active; IC50 (HEK293 [12]): Not Active
Cc1cccc(/C=C/C(=O)c2cc(O)cc(O)c2)c1,27.2%,,Non-Toxic,,,Activity (SH-SY5Y [2]): Active
